A number with no mark means an inactive call. Results filed as inconclusive are left out. Activity calls are given as the source filed them.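 The calls were made as follows, unless noted: active = cell viability at or below a set limit in both duplicate runs, the limit being the all-compound median minus 4 SD (cut at about 23% in these data, passing the limit was not always enough); inconclusive = no clear call, values can overlap the other calls; inactive = the rest.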
Assays:
[1] = OD615 S. cerevisiae growth inhibition, permissive medium, pilot counter-assay, permissive growth control for S. cerevisiae lifespan shortening project (AID 705;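 active = growth inhibition above 25% in both replicates, a cutoff set 3 SD above the mean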); settings: OD615, 24 h, at 10 µM, stronger effect = higher value
Outline: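 Timing: 24 h exposure, 30 °C / Material: Saccharomyces cerevisiae strain carrying genetically modified DeaD replicative-lifespan system / Signal: OD at 615 nm / Compound: 10 µM single dose, 0.25% DMSO / Medium: SC raffinose/galactose permissive medium / Evaluation: reduction in yeast growth (OD615)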

[2] = Restrictive medium S. cerevisiae growth inhibition, OD615, pilot screen of yeast lifespan reduction project, restrictive growth control (AID 706;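 active = growth inhibition above a set limit, 3 SD over mean compound inhibition, in both replicates, cut at about 43% in these data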;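 also: modified DeaD lifespan yeast strain shifted to restrictive glucose medium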); settings: OD615, 48 h, at 10 µM, stronger effect = higher value
Outline: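 System: Engineered S. cerevisiae DeaD strain | Detection: OD615 | Buffer or medium: CSMM-D glucose medium | Doses: 10 µM compound, 0.25% DMSO | Timing: 4 h pre-growth plus 48 h compound exposure, 30 °C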

[3] = viability gain of MRP-1-high H69AR cells under doxorubicin, pilot screen, MRP-1 activator project, CellTiter-Glo, duplicate (AID 807;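 active = viability increase at or above a cutoff of the median across tested compounds plus 3 SD, cut at about 8.5% in these data, passing the limit was not always enough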;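 also: compound pretreatment 18-22 h then 72 h combined with doxorubicin; 0% = doxorubicin alone and 100% = vehicle without doxorubicin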); settings: H69AR viability with doxorubicin, CellTiter-Glo luminescence; at 10 µM; stronger effect = higher value
[4] = growth suppression of beta-catenin knockout HCT116, pilot screen, human colon tumor cells (AID 823); settings: CellTiter-Glo, 60 h, at 10 µM, stronger effect = lower value;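 also: 0% = wells killed by 20 µM Hyamine and 100% = untreated DMSO cell wells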
[5] = growth suppression of PTEN-deleted HCT116, pilot screen, cell-based, HCT116 clonal line, CellTiter-Glo (AID 824;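 active = viability at or below 27.92% in each of two runs, the all-compound median minus 4 SD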;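 also: 0% = 20 µM Hyamine control and 100% = vehicle cell control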); settings: 60 h, at 10 µM, stronger effect = lower value
[6] = inhibitors of the yeast RAM network, pilot screen, dse1pr::URA3 reporter, 5-FOA selection (AID 869;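 active = inhibition over a set limit, the all-compound mean plus 3 SD, in both replicate runs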;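 also: 0% = DMSO wells with no growth and 100% = 10 µM 1-NA-PP1 with full growth; RAM network block rescues cells from 5-FOA so hits raise OD615 growth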); settings: S. cerevisiae dse1pr::URA3 5-FOA growth, OD615, 2 d; at 10 µM; stronger effect = higher value; strain carries analog-sensitive mutant Cbk1 kinase
[7] = RAM signaling pathway blockade in yeast – S. cerevisiae, Pdr1DBD-CYC8 efflux-inhibited sensitized strain, primary screen (AID 1298;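 active = RAM network inhibition above 8.4% in each of two replicates, 3 SD over the compound average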;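 also: 0% = DMSO untreated cells without growth and 100% = 10 µM 1-NA-PP1 full growth; higher means more yeast growth rescued from 5-FOA killing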); settings: S. cerevisiae cbk1-as DSE1-URA3 strain, 5-FOA growth OD615, 2 d; at 50 µM; stronger effect = higher value

| SMILES | growth inhibition [1] | growth inhibition [2] | viability increase [3] | viability [4] | viability [5] | inhibition [6] | RAM network inhibition [7] |
| --- | --- | --- | --- | --- | --- | --- | --- |
| CC1CC(C)CN(CCCNC(=O)Cc2c(C(=O)O)[nH]c3ccccc23)C1 (configuration not stated) | -11.5% | -13.5% | -0.1% | 103% | 99.6% | 0.68% | 1.78% |
| O=C(CSc1nnnn1-c1ccccc1)CSc1nnnn1-c1ccccc1 | -7.66% | 1.63% | -5.63% | 92.6% | 90.1% | 2.98% | 7.19% |
| CC(=O)c1ccc(NC(=O)CSc2nnc(Cc3cccn3C)n2-c2ccc(F)cc2)cc1 | 0.105% | 12.5% | -2.21% | 98% | 94.3% | 0.005% | 5.1% |
| Cc1cccc(-n2ncc3c(NCCc4ccc(S(N)(=O)=O)cc4)ncnc32)c1 | 2.13% | 1.53% | -2.67% | 88.8% | 82% | 1.27% | 4.84% |
| NC(=O)C1(N2CCCCC2)CCN(C(=O)c2ccccc2)CC1 | -4.24% | -19.4% | -1.09% | 103% | 90.4% | 0.21% | 5.36% |
| O=C(NCc1cccnc1)c1cccc(S(=O)(=O)N2CCOCC2)c1 | -7.59% | 1.51% | 0.32% | 103% | 101% | 1.6% | 0.62% |
| O=C(Cc1cccs1)N(Cc1ccco1)C1(C(=O)NC2CCCC2)CCCCC1 | -6.91% | -9.26% | -5.17% | 66.5% | 67.1% | 0.86% | 6.21% |
| COCCNC(=O)c1cc(-c2ccccc2OC)on1 | 5.14% | 11.4% | -5.78% | 62.3% | 55.5% | -0.05% | 2.09% |
| CSc1ccc(C2NC(=O)c3c(sc4c3CCN(C)C4)N2)cc1 (configuration not stated) | -13.2% | -0.305% | -2.7% | 78.2% | 92.5% | -0.285% | 4.99% |
| COc1cc2c(cc1OC)CN(Cc1cccs1)CC2 | -20.3% | -28.9% | -1.14% | 86.4% | 90% | 2.71% | 2.76% |
| O=C1C(Cl)=C(NCC2CCCO2)C(=O)N1C1CCCCC1 (configuration not stated) | -2.76% | 8.66% | -3.97% | 88.3% | 90.2% | 1.46% | 5.88% |
| O=C(O)c1cccnc1SC1CC(=O)N(c2cccc(C(F)(F)F)c2)C1=O (configuration not stated) | -15.3% | -3.59% | 0.62% | 103% | 101% | 1.56% | 3.58% |
| CCC1CCCCN1Cc1ccc(OC)c(OC)c1 (configuration not stated) | -7.04% | -8.04% | -2.09% | 87.8% | 96.9% | 2.01% | -1.61% |
| C=C(C)Cn1c(C(C)NC(=O)CCC)nc2ccccc21 (configuration not stated) | -26.1% | -7.25% | -3.54% | 83.9% | 86.7% | 1.8% | 0.47% |
| O=C(Nc1ccc2c(c1)OCO2)C1COc2ccccc2O1 (configuration not stated) | -13.5% | -5.98% | -3.15% | 91.9% | 99.8% | 2.16% | 3.35% |
| C=CCn1c(=O)c2c(nc3n2CC(C)CN3c2cccc(OC)c2)n(C)c1=O (configuration not stated) | -16.1% | -8.79% | -3.27% | 97.7% | 98.8% | 1.56% | 5.52% |
| CCOC(=O)CSc1nnc(CSc2nc(N)c3c(C)c(C)sc3n2)n1-c1ccccc1 | 14.1% | 53.5% (active) | -2.13% | 94.8% | 96.2% | 0.985% | 5.21% |
| COc1ccc(N(CC(=O)Nc2nc3ccc(C)cc3s2)S(=O)(=O)c2c(C)nn(C)c2C)cc1 | -5.89% | -16.3% | -7.24% | 64.9% | 57.1% | 1.33% | 6.79% |

| SMILES | growth inhibition [1] | growth inhibition [2] | viability increase [3] | viability [4] | viability [5] | inhibition [6] | RAM network inhibition [7] |
| --- | --- | --- | --- | --- | --- | --- | --- |
| COc1ccc(N2C(=O)C3CCCN3C2c2cccc(C)c2)cc1 (configuration not stated) | 2.65% | 15% | -3.13% | 97.4% | 100% | 1.83% | -1.25% |
| COCCCNC(=O)c1oc2ccc(S(=O)(=O)N(C)C3CCCCC3)cc2c1C | 1.36% | 5.4% | 0.15% | 90.1% | 94.2% | -0.46% | 1.23% |
| CCn1cc(CNC(=O)c2cc(Cl)ccc2OC)c(C)n1 | -4.3% | -0.555% | -0.95% | 91% | 92.2% | -0.445% | 3.38% |
| Cc1ccc(Cl)cc1N1CCN(C(=O)C2CCC(=O)N2C(C)C)CC1 (configuration not stated) | -2.15% | -5.95% | 2.45% | 93.6% | 85.8% | -0.505% | 5.7% |
| Cc1noc(C)c1S(=O)(=O)N1CCN(C(c2ccccc2)c2ccc(Cl)cc2)CC1 (configuration not stated) | -1.19% | -0.625% | 0.02% | 66.3% | 67.5% | 1.61% | 7.2% |
| O=C(Nc1ccccc1)N1CCN(Cc2ccc3c(c2)OCO3)CC1 | 5.22% | -15.8% | -1.15% | 101% | 96.8% | 1.25% | 2.76% |
| COc1ccc(NC(=O)C2CCCN(S(=O)(=O)c3cccc4cccnc34)C2)cc1 (configuration not stated) | -12.6% | 4.72% | -0.46% | 88.2% | 85.5% | 2.36% | 6.27% |
| CC(C)(C)NC(=O)CSc1nc(O)cc(=O)n1-c1ccccc1F | -5.45% | -3.51% | -0.7% | 95.5% | 101% | 0.91% | 1.87% |
| Cc1c(NS(=O)(=O)c2ccccc2)cc(Cl)c(O)c1C | -9.11% | -4.86% | -5.19% | 90.9% | 93.5% | 0.695% | 6.75% |
| CCCn1cc(SCC(=O)Nc2nnc(C)s2)c2ccccc21 | 3.3% | 0.865% | -2.55% | 91% | 96.2% | 1.1% | 3.75% |
| Cc1cc(N2C(=O)C3C4c5ccccc5C(c5ccccc54)C3C2=O)no1 (configuration not stated) | -9.23% | -12.7% | -2.14% | 80.2% | 90.7% | 0.02% | 5.19% |
| CCOC(=O)N1CCN(C(=O)C2CCN(C(=O)c3cc4sccc4n3CC)CC2)CC1 | -16.3% | -18.7% | -3.05% | 91.7% | 98.9% | 0.825% | 3.06% |
| CCNc1ccc(C(=O)OCC)cc1NC(=O)c1cccc(N(C)C)c1 | -8.58% | 2.37% | -5.51% | 18.4% (active) | 19.1% (active) | 0.385% | 2.72% |
| Cc1ccc(-c2nc(-c3ccccc3)no2)c(Cl)c1 | -6.6% | -11.1% | -4.72% | 78.9% | 78% | 3.96% | 3.45% |
| O=C1C(=C(O)c2ccccc2)C(=O)c2ccccc21 | -20.4% | 2.15% | -3.04% | 107% | 103% | -0.26% | -1.88% |
| O=C(Nc1nnc(-c2ccccc2)s1)c1ccc(Cl)c(S(=O)(=O)N2CCOCC2)c1 | -16.8% | -5.79% | -1.65% | 100% | 96.2% | 2.61% | 1.72% |
| COc1ccccc1C(=O)NC(CCSC)C(=O)NCC(c1ccco1)N(C)C (configuration not stated) | -10.1% | -0.55% | -2.48% | 87.2% | 89.5% | 1.89% | 1.92% |
| CCOCCn1c(SCc2ccc(F)cc2)nc2c1c(=O)[nH]c(=O)n2C | -4.31% | 5.57% | -2.04% | 99% | 94.3% | -0.925% | -0.32% |
